The series in a line: Toxicity liver stage against HepG2, at 10uM. In kind it is cell-based. More on the design: test concentration 10 uM, cell line HepG2-A16-CD81EGFP. The conditions noted are these: human, HepG2-A16-CD81EGFP cells; read-out: INHIBITION
In a few lines:
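Uninfected HepG2-A16-CD81EGFP cells, 3 × 10^3 per well, 1536-well, plated on prespotted compound at 10 μM final, parasite-free screening media added to match infected plates; puromycin 10 μM positive, DMSO 0.5% negative; run in parallel with 48 h PbLuc assay at 37 °C, 5% CO2; viability by CellTiter-Glo luminescence, normalized to controls.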

For the molecule `CC(CNC(=O)c1cn(-c2ccccc2)nn1)Cn1cccn1` (stereo not given), the cytotoxicity at 10 µM was -41.6%.

For `O[C@H]1CCN(CC2CCOC2)[C@H]1Cc1ccncc1` (stereo not given in full), the cytotoxicity at 10 µM was -2.32%.

Consider `Cc1ccc(-c2nc(CN3CCCC(Cn4cncn4)C3)no2)cc1` (stereo not given), for which the cytotoxicity at 10 µM was -4.86%.

On to `CCN1CCN(C2CCN(C(C(N)=O)c3ccccc3)CC2)C1=O` (stereo not given), for which the cytotoxicity at 10 µM is -10.3%.

`COc1ccc(CCN2CCC(N3CCN(C)C3=O)CC2)cc1`: the cytotoxicity at 10 µM was -6.64%.

Turning to `COc1cc(C(C)=O)ccc1SCC(=O)Nc1ccccn1`, the cytotoxicity at 10 µM is 11.7%.

For `O=C(NCCc1cc(F)ccc1F)NCC(O)C1CC1` (stereo not given), the cytotoxicity at 10 µM was -2.99%.

As for `Cc1nc(-c2nc(C(=O)N3CCOCC3)c3ccccn23)cn1C(C)C`, the cytotoxicity at 10 µM is 1.53%.

`Cc1ccc(Br)cc1NC(=O)NCC(O)CO` (stereo not given): the cytotoxicity at 10 µM was 12.9%.

As to `O=C(C1CCOC1)N1C[C@H]2CN(Cc3ccncc3)C(=O)[C@H]2C1` (stereo not given in full), the cytotoxicity at 10 µM is -105%.

Consider `Cc1noc(C)c1CCC(=O)N1CCOCC1CC(=O)N1CCCC1` (stereo not given), for which the cytotoxicity at 10 µM worked out at 0.282%.

In the case of `Cn1ccnc1-c1cn(Cc2cn3c(n2)SCC3)nn1`, the cytotoxicity at 10 µM was -0.773%.

For `O=C(NC[C@@H]1C[C@@H]2CN(C(=O)CO)C[C@H]2O1)c1ccsc1`, the cytotoxicity at 10 µM is -96.5%.

For the molecule `COc1ccc(S(=O)(=O)Nc2cccnc2-n2cncn2)cc1C`, the cytotoxicity at 10 µM was -6.87%.

As to `COc1ccc(NC(C)c2ccc(C#N)cc2)cc1N1CCCC1=O` (stereo not given), the cytotoxicity at 10 µM was -7.43%.

Turning to `CCc1nnc2n1CCN(Cc1ccc3c(c1)OCCO3)C2`, the cytotoxicity at 10 µM is -6.61%.

Regarding `Cc1nc(CN2CCO[C@H]3[C@@H](Oc4ccccn4)CC[C@@H]32)cs1`, the cytotoxicity at 10 µM came to 2.4%.

In the case of `CC(C)CC(NC(=O)c1ccc[nH]1)C(=O)N1CCC(CO)CC1` (stereo not given), the cytotoxicity at 10 µM turned out to be 6.74%.

`O=C(NC1CCCC1)c1nc(COc2ccc3c(c2)OCO3)no1`: the cytotoxicity at 10 µM turned out to be 2.87%.

Consider `CNC(=O)CN1CC[C@H]2CN(C(=O)c3ccc(C)nc3)C[C@H]2C1`, for which the cytotoxicity at 10 µM came out at 1.61%.

Take `O=C(Cn1ccc2ccc(Br)cc21)NC[C@@H]1CCCN2CCCC[C@H]12`: the cytotoxicity at 10 µM came to 14.7%.

In the case of `CN1CCC(Cc2noc(-c3cccc(Oc4ncccn4)c3)n2)CC1`, the cytotoxicity at 10 µM was -5.21%.

For the molecule `Cc1ccc(-c2nc(CN3CCOC(Cn4cccn4)C3)co2)cc1` (stereo not given), the cytotoxicity at 10 µM was -5.3%.

Consider `O=C([C@H]1CN(Cc2nccs2)C[C@H]2OCC[C@@H]12)N1CCCC1`, for which the cytotoxicity at 10 µM was -94.1%.

For `Cc1ccc(NC(=O)CNc2cccc(C(N)=O)c2C)c(C)c1`, the cytotoxicity at 10 µM worked out at 17.6%.

Take `Cn1ccnc1CN1CCO[C@H]2C(CNC(=O)c3ccco3)CC[C@@H]21` (stereo not given in full): the cytotoxicity at 10 µM amounted to 3.62%.

As to `O=C1Nc2ccccc2/C1=C1\CCCN1`, the cytotoxicity at 10 µM worked out at 5.02%.

For `Cc1ncsc1CN1C[C@@H]2CCCO[C@@H]2[C@H](N(C)C(C)C)C1`, the cytotoxicity at 10 µM came out at 1.81%.

On to `Cc1csc(NC(=O)CN2CCc3c(nc(C4CC4)n3C)C2)n1`, for which the cytotoxicity at 10 µM is -6.6%.

For `NC(=O)C1CN(Cc2c[nH]cn2)CCN(C2CCOCC2)C1` (stereo not given), the cytotoxicity at 10 µM stood at 3.83%.

`C=C(C)COc1cccc(C(=O)N(CC)Cc2noc(C)n2)c1`: the cytotoxicity at 10 µM is -4.15%.

In the case of `COc1cccc(CN2CC(O)CN(C(=O)C3CCC3)CC2=O)c1OC` (stereo not given), the cytotoxicity at 10 µM is 4.43%.

As for `Cc1cc2c(cc1C)OC(C(=O)NCCNC(=O)C1CCCC1)C2` (stereo not given), the cytotoxicity at 10 µM is 7.71%.

As to `CN(C)c1ccc(C(=O)N2CCN(Cc3cscn3)CC2)cn1`, the cytotoxicity at 10 µM was -4.57%.

On to `COc1ccc(-n2cc3[nH]c(=O)n(C(C)C)n3c2=O)cc1`, for which the cytotoxicity at 10 µM was 2.03%.

In the case of `CC(Cn1cccn1)NC(=O)CCc1ccc(S(N)(=O)=O)cc1` (stereo not given), the cytotoxicity at 10 µM is -2.02%.

As for `CCc1nc(C2CCCN2CCS(=O)(=O)c2ccccc2)no1` (stereo not given), the cytotoxicity at 10 µM is -8.1%.

Consider `O=C(c1ccco1)N1CCC2(CC1)C(=O)NCCN2CC1CC1`, for which the cytotoxicity at 10 µM amounted to 4.3%.

As to `Cc1ccccc1CSCCn1nc2ccccn2c1=O`, the cytotoxicity at 10 µM is 2.57%.

Regarding `CN(C)C(=O)CN1CCO[C@H]2CN(c3ccccn3)C[C@H]21`, the cytotoxicity at 10 µM worked out at 8.16%.

As for `O=C(CC1CC1)N1CCC2(CC(=O)N(c3cccc(F)c3)C2)C1` (stereo not given), the cytotoxicity at 10 µM was -148%.

In the case of `CCOc1ncc(NC(=O)c2ccccn2)c(OCC)n1`, the cytotoxicity at 10 µM is -0.191%.

In the case of `CCN(C)C(=O)c1coc(COc2ccccc2)n1`, the cytotoxicity at 10 µM was found to be 3.36%.

With `CC1CCCN(c2ccccc2OCC(=O)N2CCOCC2)C1` (stereo not given), the cytotoxicity at 10 µM was -22.3%.

Turning to `CNS(=O)(=O)c1ccccc1N1CCN(C(C)C(N)=O)CC1` (stereo not given), the cytotoxicity at 10 µM worked out at 4.87%.

In the case of `CCCOc1ccc2c(c1)OCC(CNC1CCc3ncnn3C1)=C2` (stereo not given), the cytotoxicity at 10 µM is -6.63%.

In the case of `CC(C)c1nn(C)c(N(C)C)c1CNCc1ccnn1C`, the cytotoxicity at 10 µM stood at 0.926%.

Take `Cc1ccc(C(=O)N(C)Cc2cc(C)on2)cn1`: the cytotoxicity at 10 µM was -3.05%.

For `COCCn1cc2c(n1)C(CNS(C)(=O)=O)OCC2` (stereo not given), the cytotoxicity at 10 µM was 0.763%.

In the case of `Cc1nc(CCNC(=O)NC2CCCc3c2cnn3CCO)cs1` (stereo not given), the cytotoxicity at 10 µM came to 6.68%.

As for `CN(C)Cc1nnc(C2CCCN(c3cc(C(F)(F)F)ccn3)C2)n1C` (stereo not given), the cytotoxicity at 10 µM is -11.9%.

As to `O=C(CCC(=O)Nc1nnc(C(F)(F)F)s1)NCC1CCCO1` (stereo not given), the cytotoxicity at 10 µM amounted to 4.65%.

For the molecule `CCCc1ncc(CNC2(c3ccc(Cl)cc3)CCC2)cn1`, the cytotoxicity at 10 µM was -9.48%.

For the molecule `CCNC(=O)Nc1ccc(N2CCC(OC)CC2)c(C(F)(F)F)c1`, the cytotoxicity at 10 µM is 20.4%.

As for `Cn1cccc1C(O)CNS(=O)(=O)c1ccccc1Br` (stereo not given), the cytotoxicity at 10 µM was -11.1%.

On to `Cc1cccc(-c2nc(CN3CCCC3Cn3cc(C)cn3)no2)c1` (stereo not given), for which the cytotoxicity at 10 µM is -1.82%.

Take `Cc1nnc([C@H]2C[C@@H]3CCN(C(=O)C4CCOCC4)C[C@H]3O2)[nH]1`: the cytotoxicity at 10 µM turned out to be 16.5%.

Consider `Cc1cc2c(=O)n3c(nc2s1)CCN(Cc1c[nH]cn1)CC3`, for which the cytotoxicity at 10 µM is -17.6%.

Consider `O=c1cc2c(nn1CN1CCN(c3cccc(Cl)c3)CC1)CCC2`, for which the cytotoxicity at 10 µM is -3.19%.

Consider `COc1ncc(NCc2ccc(C#N)cc2)cc1C(N)=O`, for which the cytotoxicity at 10 µM worked out at 0.217%.

Regarding `Cc1ccc2nc(C3CCN(CC(C)C)CC3)nc(O)c2c1`, the cytotoxicity at 10 µM is 7.69%.

For the molecule `COc1ccc2c(c1)OCC(Cc1ccc(CN)cn1)C2` (stereo not given), the cytotoxicity at 10 µM is -1.84%.

For `O=C(C1CCCN(Cc2cccc(F)c2)C1)N1CCc2sccc2C1` (stereo not given), the cytotoxicity at 10 µM is -0.23%.

In the case of `CC(C)=CCN1C[C@@H]2CC[C@H]1CN(C(=O)c1ccc3c(c1)OCO3)C2`, the cytotoxicity at 10 µM is -0.988%.

As for `CC(C)NC(=O)N1CCC(n2ccc(C(F)(F)F)n2)CC1`, the cytotoxicity at 10 µM is 3.02%.

As to `O=C(c1ccccc1)N1CCC2(CC1)CC(Oc1ccccc1)CO2` (stereo not given), the cytotoxicity at 10 µM was found to be 16.6%.

As for `COc1ccc2cccc(CC(=O)NCCc3n[nH]c(=O)[nH]3)c2c1`, the cytotoxicity at 10 µM is -3.59%.

Regarding `CC(C)C(=O)N1CCC12CCCN(C(=O)c1ccnnc1)C2` (stereo not given), the cytotoxicity at 10 µM was determined as 7.8%.

For the molecule `COCCCN(Cc1cnc(-c2ccccn2)nc1)C1CCN(C)CC1`, the cytotoxicity at 10 µM is -0.988%.

On to `Cn1c(CS(=O)(=O)Cc2ccc(Cl)cc2)cc(=O)n(C)c1=O`, for which the cytotoxicity at 10 µM is 5.59%.

(Values after ChEMBL document CHEMBL4513216, “Probing the Open Global Health Chemical Diversity Library for Multistage-Active Starting Points for Next-Generation Antimalarials” (ACS Infect Dis, 2020).)
